# ChEMBL document CHEMBL4715736, “Identification of anticancer agents based on the thieno[2,3-b]pyridine and 1H-pyrazole molecular scaffolds” (2016)
# What was measured:
# Type in all cases: functional
# UO-31 [1] = assay: Growth inhibition of human UO-31 cells incubated for 48 hrs by sulforhodamine B assay; conditions: for CC50: read-out: LC50 (the source's name)
# Outline: (§1)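 NCI DTP 60-line human tumour panel. Dose-response curves were run only for ligands active in the initial 10 µM screen. GI50 (concentration giving 50% of maximal inhibition of proliferation) and TGI (concentration giving total growth inhibition) were derived from these curves.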
# SN12C = assay: Growth inhibition of human SN12C cells assessed as cell growth at 0.1 uM incubated for 48 hrs by sulforhodamine B assay relative to control; conditions: read-out: Activity
# SF-268 = assay: Growth inhibition of human SF-268 cells incubated for 48 hrs by sulforhodamine B assay; outline: as §1
# UACC-257 = assay: Growth inhibition of human UACC-257 cells assessed as cell growth at 0.1 uM incubated for 48 hrs by sulforhodamine B assay relative to control; conditions: read-out: Activity
# PC-3 = assay: Growth inhibition of human PC-3 cells assessed as cell growth at 0.01 uM incubated for 48 hrs by sulforhodamine B assay relative to control; conditions: read-out: Activity
# HOP-92 = assay: Growth inhibition of human HOP-92 cells assessed as cell growth at 0.1 uM incubated for 48 hrs by sulforhodamine B assay relative to control; conditions: read-out: Activity
# RXF 393 = assay: Growth inhibition of human RXF 393 cells incubated for 48 hrs by sulforhodamine B assay; conditions: for CC50: read-out: LC50 (the source's name); outline: as §1
# NCI-H522 [2] = assay: Growth inhibition of human NCI-H522 cells assessed as cell growth at 100 uM incubated for 48 hrs by sulforhodamine B assay relative to control; conditions: read-out: Activity
# A549 = assay: Growth inhibition of human A549/ATCC cells assessed as cell growth at 1 uM incubated for 48 hrs by sulforhodamine B assay relative to control; conditions: read-out: Activity
# Outline: (§2)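 NCI Developmental Therapeutics Program NCI60 panel. Compounds that were active in the 10 µM one-dose screen went on to dose–response testing. Growth at each concentration is expressed relative to untreated control (100%). GI50 (concentration giving 50% of maximal inhibition of proliferation) and TGI (concentration giving total growth inhibition) were derived from the curves.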
# SK-MEL-2 = assay: Growth inhibition of human SK-MEL-2 cells assessed as cell growth at 0.1 uM incubated for 48 hrs by sulforhodamine B assay relative to control; conditions: read-out: Activity
# HCT-15 = assay: Growth inhibition of human HCT-15 cells assessed as cell growth at 0.1 uM incubated for 48 hrs by sulforhodamine B assay relative to control; conditions: read-out: Activity
# SK-OV-3 [3] = assay: Growth inhibition of human SK-OV-3 cells assessed as cell growth at 0.1 uM incubated for 48 hrs by sulforhodamine B assay relative to control; conditions: read-out: Activity
# OVCAR-5 = assay: Growth inhibition of human OVCAR-5 cells assessed as cell growth at 1 uM incubated for 48 hrs by sulforhodamine B assay relative to control; conditions: read-out: Activity
# M14 [4] = assay: Growth inhibition of human M14 cells assessed as cell growth at 0.1 uM incubated for 48 hrs by sulforhodamine B assay relative to control; conditions: read-out: Activity
# M14 [5] = assay: Growth inhibition of human M14 cells incubated for 48 hrs by sulforhodamine B assay
# Outline: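 NCI60 panel at the NCI Developmental Therapeutics Program. Only compounds active in the 10 µM screen went to dose-response testing. GI50, the concentration giving 50% of maximal inhibition of proliferation, and TGI, the concentration giving total growth inhibition, were derived from the dose-response curves.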
# RPMI-8226 = assay: Growth inhibition of human RPMI-8226 cells assessed as cell growth at 0.01 uM incubated for 48 hrs by sulforhodamine B assay relative to control; conditions: read-out: Activity
# NCI-H522 [6] = assay: Growth inhibition of human NCI-H522 cells assessed as cell growth at 0.1 uM incubated for 48 hrs by sulforhodamine B assay relative to control; conditions: read-out: Activity
# A498 [7] = assay: Growth inhibition of human A498 cells incubated for 48 hrs by sulforhodamine B assay; conditions: for CC50: read-out: LC50 (the source's name); outline: as §2
# A498 [8] = assay: Growth inhibition of human A498 cells assessed as cell growth at 100 uM incubated for 48 hrs by sulforhodamine B assay relative to control; conditions: read-out: Activity; outline: as §2
# OVCAR-3 = assay: Growth inhibition of human OVCAR-3 cells incubated for 48 hrs by sulforhodamine B assay; conditions: for CC50: read-out: LC50 (the source's name); outline: as §1
# NCI-H226 = assay: Growth inhibition of human NCI-H226 cells assessed as cell growth at 0.1 uM incubated for 48 hrs by sulforhodamine B assay relative to control; conditions: read-out: Activity
# ACHN [9] = assay: Growth inhibition of human ACHN cells assessed as cell growth at 100 uM incubated for 48 hrs by sulforhodamine B assay relative to control; conditions: read-out: Activity
# SF-539 = assay: Growth inhibition of human SF-539 cells assessed as cell growth at 1 uM incubated for 48 hrs by sulforhodamine B assay relative to control; conditions: read-out: Activity
# MOLT-4 = assay: Growth inhibition of human MOLT-4 cells assessed as cell growth at 1 uM incubated for 48 hrs by sulforhodamine B assay relative to control; conditions: read-out: Activity
# SK-MEL-5 = assay: Growth inhibition of human SK-MEL-5 cells assessed as cell growth at 100 uM incubated for 48 hrs by sulforhodamine B assay relative to control; conditions: read-out: Activity
# U-251 = assay: Growth inhibition of human U-251 cells assessed as cell growth at 100 uM incubated for 48 hrs by sulforhodamine B assay relative to control; conditions: read-out: Activity
# TK-10 = assay: Growth inhibition of human TK-10 cells incubated for 48 hrs by sulforhodamine B assay; conditions: for CC50: read-out: LC50 (the source's name); outline: as §1
# HT-29 = assay: Growth inhibition of human HT-29 cells assessed as cell growth at 0.01 uM incubated for 48 hrs by sulforhodamine B assay relative to control; conditions: read-out: Activity
# HCT-116 = assay: Growth inhibition of human HCT-116 cells assessed as cell growth at 1 uM incubated for 48 hrs by sulforhodamine B assay relative to control; conditions: read-out: Activity
# ACHN [10] = assay: Growth inhibition of human ACHN cells assessed as cell growth at 0.01 uM incubated for 48 hrs by sulforhodamine B assay relative to control; conditions: read-out: Activity
# UO-31 [11] = assay: Growth inhibition of human UO-31 cells assessed as cell growth at 0.01 uM incubated for 48 hrs by sulforhodamine B assay relative to control; conditions: read-out: Activity
# SNB-75 = assay: Growth inhibition of human SNB-75 cells assessed as cell growth at 0.1 uM incubated for 48 hrs by sulforhodamine B assay relative to control; conditions: read-out: Activity
# SK-OV-3 [12] = assay: Growth inhibition of human SK-OV-3 cells assessed as cell growth at 1 uM incubated for 48 hrs by sulforhodamine B assay relative to control; conditions: read-out: Activity
# COLO 205 = assay: Growth inhibition of human COLO 205 cells assessed as cell growth at 0.1 uM incubated for 48 hrs by sulforhodamine B assay relative to control; conditions: read-out: Activity; outline: as §2
# MCF7 = assay: Growth inhibition of human MCF7 cells assessed as cell growth at 100 uM incubated for 48 hrs by sulforhodamine B assay relative to control; conditions: read-out: Activity
smiles,measurement,setting,value
Nc1c(C(=O)Nc2ccccc2)sc2nc3c(cc12)CN(Cc1ccccc1)CC3,GI50,UO-31 [1],6.14 µM
same,TGI,UO-31 [1],> 100 µM
same,CC50,UO-31 [1],> 100 µM
same,growth at 0.1 µM,SN12C,94%
same,GI50,SF-268,5.62 µM
same,LC50 (concentration killing 50% of cells),SF-268,> 100 µM
same,TGI,SF-268,> 100 µM
same,growth at 0.1 µM,UACC-257,95%
same,growth at 0.01 µM,PC-3,95%
same,growth at 0.1 µM,HOP-92,86%
same,GI50,RXF 393,3.15 µM
same,TGI,RXF 393,54.2 µM
same,CC50,RXF 393,> 100 µM
same,growth at 100 µM,NCI-H522 [2],31%
same,growth at 1 µM,A549,88%
same,growth at 0.1 µM,SK-MEL-2,95%
same,growth at 0.1 µM,HCT-15,97%
same,growth at 0.1 µM,SK-OV-3 [3],93%
same,growth at 1 µM,OVCAR-5,93%
same,growth at 0.1 µM,M14 [4],91%
same,GI50,M14 [5],30.8 µM
same,LC50 (concentration killing 50% of cells),M14 [5],> 100 µM
same,TGI,M14 [5],> 100 µM
same,growth at 0.01 µM,RPMI-8226,97%
same,growth at 0.1 µM,NCI-H522 [6],87%
same,GI50,A498 [7],1.78 µM
same,CC50,A498 [7],> 100 µM
same,growth at 100 µM,A498 [8],42%
same,GI50,OVCAR-3,11.4 µM
same,TGI,OVCAR-3,> 100 µM
same,CC50,OVCAR-3,> 100 µM
same,growth at 0.1 µM,NCI-H226,96%
same,growth at 100 µM,ACHN [9],10%
same,growth at 1 µM,SF-539,83%
same,growth at 1 µM,MOLT-4,97%
same,growth at 100 µM,SK-MEL-5,16%
same,growth at 100 µM,U-251,12%
same,GI50,TK-10,4.09 µM
same,TGI,TK-10,54.7 µM
same,CC50,TK-10,> 100 µM
same,growth at 0.01 µM,HT-29,104%
same,growth at 1 µM,HCT-116,86%
same,growth at 0.01 µM,ACHN [10],101%
same,growth at 0.01 µM,UO-31 [11],80%
same,growth at 0.1 µM,SNB-75,83%
same,growth at 1 µM,SK-OV-3 [12],96%
same,growth at 0.1 µM,COLO 205,94%
same,growth at 100 µM,MCF7,14%
CN1CCc2nc3sc(C(N)=O)c(N)c3c(-c3cccs3)c2C1,GI50,UO-31 [1],3.47 µM
same,TGI,UO-31 [1],> 100 µM
same,CC50,UO-31 [1],> 100 µM
same,growth at 0.1 µM,SN12C,93%
same,GI50,SF-268,3.85 µM
same,LC50 (concentration killing 50% of cells),SF-268,> 100 µM
same,TGI,SF-268,> 100 µM
same,growth at 0.1 µM,UACC-257,105%
same,growth at 0.01 µM,PC-3,105%
same,growth at 0.1 µM,HOP-92,116%
same,GI50,RXF 393,1.11 µM
same,TGI,RXF 393,3.63 µM
same,CC50,RXF 393,> 100 µM
same,growth at 100 µM,NCI-H522 [2],-26%
same,growth at 1 µM,A549,91%
same,growth at 0.1 µM,SK-MEL-2,114%
same,growth at 0.1 µM,HCT-15,106%
same,growth at 0.1 µM,SK-OV-3 [3],92%
same,growth at 0.1 µM,M14 [4],111%
same,GI50,M14 [5],4.19 µM
same,LC50 (concentration killing 50% of cells),M14 [5],> 100 µM
same,TGI,M14 [5],19.4 µM
same,growth at 0.01 µM,RPMI-8226,108%
same,growth at 0.1 µM,NCI-H522 [6],100%
same,GI50,A498 [7],2.58 µM
same,TGI,A498 [7],7.27 µM
same,CC50,A498 [7],> 100 µM
same,growth at 100 µM,A498 [8],-23%
same,GI50,OVCAR-3,2.16 µM
same,TGI,OVCAR-3,6.23 µM
same,CC50,OVCAR-3,> 100 µM
same,growth at 0.1 µM,NCI-H226,89%
same,growth at 1 µM,SF-539,90%
same,growth at 1 µM,MOLT-4,85%
same,growth at 100 µM,SK-MEL-5,-42%
same,growth at 100 µM,U-251,7%
same,GI50,TK-10,3.32 µM
same,TGI,TK-10,13.1 µM
same,CC50,TK-10,> 100 µM
same,growth at 0.01 µM,HT-29,106%
same,growth at 1 µM,HCT-116,75%
same,growth at 0.01 µM,UO-31 [11],97%
same,growth at 0.1 µM,SNB-75,95%
same,growth at 1 µM,SK-OV-3 [12],89%
same,growth at 0.1 µM,COLO 205,103%
same,growth at 100 µM,MCF7,11%
CCc1cccc(C)c1NC(=O)c1sc2nc3c(cc2c1N)C(=O)CCC3,GI50,UO-31 [1],0.0982 µM
same,TGI,UO-31 [1],≥ 100 µM
same,CC50,UO-31 [1],> 100 µM
same,growth at 0.1 µM,SN12C,92%
same,GI50,SF-268,3.04 µM
same,LC50 (concentration killing 50% of cells),SF-268,> 100 µM
same,TGI,SF-268,> 100 µM
same,growth at 0.1 µM,UACC-257,82%
same,growth at 0.01 µM,PC-3,94%
same,growth at 0.1 µM,HOP-92,70%
same,GI50,RXF 393,0.202 µM
same,CC50,RXF 393,> 100 µM
same,growth at 1 µM,A549,37%
same,growth at 0.1 µM,HCT-15,92%
same,growth at 1 µM,OVCAR-5,59%
same,growth at 0.1 µM,M14 [4],92%
same,GI50,M14 [5],0.367 µM
same,LC50 (concentration killing 50% of cells),M14 [5],> 100 µM
same,TGI,M14 [5],19.5 µM
same,growth at 0.01 µM,RPMI-8226,101%
same,GI50,A498 [7],0.178 µM
same,TGI,A498 [7],0.665 µM
same,CC50,A498 [7],> 100 µM
same,growth at 100 µM,A498 [8],-16%
same,GI50,OVCAR-3,0.374 µM
same,TGI,OVCAR-3,2.3 µM
same,CC50,OVCAR-3,> 100 µM
same,growth at 0.1 µM,NCI-H226,94%
same,growth at 100 µM,ACHN [9],5%
same,growth at 1 µM,SF-539,8%
same,growth at 1 µM,MOLT-4,67%
same,growth at 100 µM,SK-MEL-5,-78%
same,growth at 100 µM,U-251,4%
same,growth at 1 µM,HCT-116,28%
same,growth at 0.01 µM,ACHN [10],94%
same,growth at 0.01 µM,UO-31 [11],86%
same,growth at 0.1 µM,SNB-75,75%
same,growth at 0.1 µM,COLO 205,102%
same,growth at 100 µM,MCF7,-1%
